In the library only some 4.7% were active in any assay of this set; here they are far more common.
KCC2 mod: KCC2 cotransporter modulators, thallium flux, primary screen, cell-based, HEK293 KCC2, FluoZin-2 fluorescence, MLSMR. Solute carrier family 12 member 5 (Homo sapiens), Q9H2X9. KCC2 cells, thallium flux FluoZin-2 fluorescence. B-score of Tl+ flux slope (higher = more flux/activation; lower = inhibition) at 10 µM. hit rate 2.2% among 190,000. AID 1456, 2008;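 active = thallium flux slope and its plate-corrected score both differing from the plate sample mean at a set confidence after two filtering rounds, in either direction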;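 note: slope of fluorescence scaled to starting intensity during 10 to 20 s after thallium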
RGS4 pot: RGS4 potentiators or activators, primary screen, cell-based, HEK293 M3R inducible RGS4, calcium flux; B-score at 10 µM; hit rate 0.92% among 310,000; carbachol calcium flux Fluo4; stronger effect = lower value;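 active = B-score of the integrated calcium signal more than 4 SD below the library mean, with starting fluorescence not abnormally high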;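 note: negative B-score means reduced calcium response which marks RGS4 activation or potentiation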
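test system = M3R-expressing HEK293 line, RGS4 induced by doxycycline | probe or stimulus = carbachol at ECmax as muscarinic agonist stimulus | timing = dye loading 30 min 37 °C, buffer rest 30 min RT | signal = calcium dye Fluo4 fluorescence | evaluation = B score from integrated fluorescence ratio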
MrgX1 agonist: agonists of human MrgX1 receptor, primary screen, HEK293 cells, Fluo-4 calcium flux; Mas-related G-protein coupled receptor member X1 (Homo sapiens), Q96LB2; Fluo-4 calcium fluorescence, agonist mode; stronger effect = higher value; hit rate 0.44% among 310,000; B-score at 10 µM;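 active = calcium response B-score plate-corrected fluorescence ratio at least 3 library SD, with starting fluorescence B-score inside 5 SD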
Target sequence (Q96LB2 whole entry, looked up): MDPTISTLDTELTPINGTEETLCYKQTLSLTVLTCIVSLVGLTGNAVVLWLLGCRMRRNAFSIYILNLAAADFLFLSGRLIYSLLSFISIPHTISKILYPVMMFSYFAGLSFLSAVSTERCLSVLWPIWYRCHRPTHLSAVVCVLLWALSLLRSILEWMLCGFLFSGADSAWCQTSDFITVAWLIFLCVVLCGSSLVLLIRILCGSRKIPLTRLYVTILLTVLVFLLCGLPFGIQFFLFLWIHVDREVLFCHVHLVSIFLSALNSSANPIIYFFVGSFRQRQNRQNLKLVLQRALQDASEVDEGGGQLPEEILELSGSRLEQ
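Assay system: stable human MrgX1 HEK293 cell line. Quantity: 15,000 cells per well. Schedule: cells plated overnight, dye loaded 0.5 h 37 °C, 0.5 h room temperature. Detection: Fluo-4 NW calcium-flux fluorescence, kinetic read. Read-out basis: peak-minus-minimum fluorescence over baseline, converted to B scores. Control set: positive and negative control wells on each plate.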
RGS4 block: RGS4 inhibitors, primary screen, cell-based, HEK293 M3R inducible RGS4, calcium flux | B-score at 10 µM | AID 463165, 2010 | Regulator of G-protein signaling 4 (Homo sapiens), P49798 | Fluo-4 calcium flux; stronger effect = higher value; triggered by carbachol at its EC20 | hit rate 0.45% among 310,000;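 active = B-score, a plate-corrected calcium signal, over three deviations above library mean, with baseline fluorescence within five deviations of library mean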;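 note: RGS4 expression induced by doxycycline in cells with stable M3 receptor; B-score is computed from the integrated fluorescence ratio over baseline after carbachol; higher B-score means a larger calcium signal and so more RGS4 inhibition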
Target sequence (P49798 whole entry, looked up): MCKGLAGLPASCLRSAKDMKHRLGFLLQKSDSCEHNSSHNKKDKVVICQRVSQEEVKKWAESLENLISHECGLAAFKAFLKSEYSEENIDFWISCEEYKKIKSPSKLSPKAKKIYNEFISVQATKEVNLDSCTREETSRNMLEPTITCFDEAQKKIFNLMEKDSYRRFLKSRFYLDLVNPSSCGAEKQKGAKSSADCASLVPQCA
MrgX1 antag: antagonists of human MrgX1 receptor, primary screen, HEK293 cells, Fluo-4 calcium flux. Mas-related G-protein coupled receptor member X1 (Homo sapiens), Q96LB2. BAM8-22 antagonism; stronger effect = lower value. B-score at 10 µM. hit rate 1.3% among 310,000. AID 588676, 2011;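 active = calcium-response B-score plate-corrected more than 3 library SD below zero, starting fluorescence within 5 deviations, no agonist response on first addition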;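 note: peak minus trough fluorescence over baseline after final BAM8-22 challenge near maximal dose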
MrgX1 allo act: positive allosteric modulators of MrgX1, primary screen, HEK293 cells, Fluo-4 calcium flux | Mas-related G-protein coupled receptor member X1 (Homo sapiens), Q96LB2 | FDSS; stronger effect = higher value | B-score at 10 µM | hit rate 0.63% among 310,000;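 active = plate-corrected calcium response at least 3 library SD above typical, normal starting fluorescence, not activating the receptor alone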;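 note: compound read alongside a low EC10 to EC30 dose of BAM8-22 agonist; peak minus trough fluorescence over baseline measured at the second addition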
Numbers without * were called inactive; i = inactive; nt = no result shown; ! = not confirmed by another sample.

SMILES | KCC2 mod | RGS4 pot | MrgX1 agonist | RGS4 block | MrgX1 antag | MrgX1 allo act
O=S(=O)(Nc1nc2ccccc2nc1NCc1ccco1)c1ccccc1 | -1.8 | i | i | i | i | i
CN(c1ccc(OCC(=O)OCc2nnc(-c3ccccc3)o2)cc1)S(=O)(=O)c1ccc(Cl)cc1 | nt | i | i | i | i | i
COc1ccc(-c2nnc(SCC(=O)c3ccc(C)o3)o2)cc1 | 0.53 | i | nt | i | nt | nt
COc1ccc(CC(=O)NC(C)c2nnc(SCC(=O)c3ccc(Br)cc3)n2C)cc1 (centres undefined) | 0.49 | i | i | i | -7.4* | i
CC1(C)C(=O)Nc2ccccc2N1C(=O)COC(=O)/C=C/c1ccc(OC(F)F)cc1 | nt | i | i | i | i | i
CC1=NN(C(N)=S)C(=O)C1N=Nc1ccc(C)cc1C (centres undefined) | 21* | i | i | i | i | i
CCOc1ccc(C(C)C)cc1S(=O)(=O)N1CCN(C(=O)c2ccco2)CC1 | nt | i | i | i | i | i
Cn1nc([N+](=O)[O-])c(C(C#N)c2ccccn2)c(Cl)c1=O (centres undefined) | -0.18 | i | i | i | i | i
O=C(/C=C/c1cccc(F)c1)NCCCn1ccnc1 | nt | i | i | i | i | i
O=C(NCc1ccccc1F)C1CCCN1C(=O)Nc1ccccc1 (centres undefined) | nt | i | i | i | i | i
COc1ccc(CNCCc2ccc(Cl)cc2)cc1OCc1ccccc1 | 0.56 | i | i | i | -5.8* | i
Cc1c(C(=O)NC2CCC(C)CC2)oc2ccccc12 (centres undefined) | nt | i | i | i | i | i
CC(=O)/C(=N\Nc1ccccc1)Sc1cccc2cccnc12 | -2.1 | i | i | i | -4.7* | i
CCCC(=O)NC(=S)Nc1ccccc1N1CCOCC1 | -0.19 | i | i | i | -7.7* | i
COc1ccc(-n2c3c(cc(C#N)c2=O)C(=O)CCC3)cc1 | -1.4 | i | i | i | i | 11*
Cc1ccc(-c2n[nH]c(=S)n2Cc2ccccc2)cc1 | nt | i | i | i | i | i
CSc1ccc(Cl)c(C(=O)NCCOc2cc(C)ccc2C(C)C)c1 | -1.2 | -7.2* | i | i | i | i
COc1ccc(C(=O)Nc2ccc(OCC(=O)N3CCOCC3)cc2)c(OC)c1OC | nt | i | i | i | i | i
O/N=C/c1cc(Br)ccc1OCc1ccccc1F | nt | i | i | i | -7.4* | i
CCOc1ccc(Nc2nc(NCC3CCCO3)c3ccccc3n2)cc1 (centres undefined) | nt | -7.2* | i | i | -5.9* | i
O=C1NC[C@H](Cc2ccc(O)cc2)N(CC2CCCCC2)C1=O | 0.22 | i | i | i | i | i
CCCc1nn2c(N)c(/C=C3\C=Nc4ccccc43)c(=O)nc2s1 | -0.4 | i | i | i | i | 16*!
O=C(Cc1cc(=O)oc2cc(O)ccc12)NC(Cc1ccc(Cl)cc1)C(=O)O (centres undefined) | nt | i | i | i | i | i
CCC(C)c1ccc(O)c(NC(=O)c2cccnc2)c1 (centres undefined) | 0.24 | i | i | i | i | i
Cc1cccn2c(=O)c(/C=C(\C#N)C(N)=O)c(N3CCN(Cc4ccc5c(c4)OCO5)CC3)nc12 | -2.8 | -8.5* | i | i | i | i
SMILES | KCC2 mod | RGS4 pot | MrgX1 agonist | RGS4 block | MrgX1 antag | MrgX1 allo act
Cn1cc(/C=C(\C(=O)O)C(C(=O)O)=C2CCCCC2)c2ccccc21 | 0.13 | i | i | i | -4.8* | i
Cc1cccc(N2CCN(C(=O)Cn3cnc4c3c(=O)n(C)c(=O)n4C)CC2)c1C | 0.68 | i | i | i | i | i
COc1ccc(CNC(=O)C(C#N)c2nc3ccccc3nc2N2CCCC2)cc1 (centres undefined) | i | i | i | i | -5.1* | i
Cc1[nH]n(-c2ccccc2)c(=O)c1C(=O)c1ccc([N+](=O)[O-])cc1 | 0.48 | i | i | i | i | i
Cc1cccc(N2CCN(C(=O)c3ccc(CS(=O)Cc4cccc(Cl)c4)o3)CC2)c1C (centres undefined) | nt | -10* | i | i | i | i
CCN(CC)c1ccc(/C=C(/C#N)C(=O)NCc2ccccc2)o1 | i | i | i | i | i | 7*
Cc1ccc(OCCn2ccnc2)c([N+](=O)[O-])c1 | nt | i | i | i | i | 11*
CCCCCCCCC[n+]1cccc2c3ccccc3ccc21 | nt | -8.6* | i | i | i | i
O=C(NC(=S)NC1CCCCCC1)c1cncc(Br)c1 | 48* | i | i | i | i | i
COc1ccc2c(=O)c(-c3ccccc3C)c(C)oc2c1 | -0.55 | i | i | i | i | 9.3*
O=C(NN1C(=O)/C(=C/c2ccc(O)cc2)SC1=S)c1ccccc1O | nt | i | i | i | -7.8* | i
Cc1ccc(C(=O)N2CCCC(CCC(=O)N3CCN(c4ccccn4)CC3)C2)cn1 (centres undefined) | nt | i | i | i | i | i
CN(c1ccccc1)P(=O)(N(C)c1ccccc1)N(C)c1ccccc1 | 0.8 | -11* | i | i | i | i
CC1(C)CC2CC(C)(CN2C(=S)NC(=O)c2ccccc2Cl)C1 (centres undefined) | 55* | i | i | i | i | i
COc1ccccc1/C=C/C(=O)N1CCOCC1 | -1.4 | -7.8* | i | i | i | i
O=C(CN1C(=O)NC2(CCCC2)C1=O)Nc1ccc(C(F)(F)F)cc1 | nt | i | i | i | i | i
COC(=O)c1cc(OC)c(OC)cc1NC(=S)N1CCN(C)CC1 | nt | i | i | i | i | i
O=C(N/N=C/c1ccccc1)c1ccc(OCc2ccccc2)cc1 | 0.2 | i | i | i | i | i
COc1ccccc1C(=O)N/C(=C\c1cn(C)c2ccccc12)C(=O)NCCCn1ccnc1 | nt | i | i | i | i | i
CCCN1Cc2cccc(C(=O)Nc3ccc(CC)cc3)c2C1=O | nt | i | i | i | i | i
COc1ccc2c(C)cc(SCC(=O)N3CCOCC3)nc2c1 | nt | i | i | i | i | i

Compound activity as filed in PubChem.
